Experimental data reported in ChEMBL document CHEMBL3872285, “Discovery of a Potent, Selective, and Orally Available PI3Kδ Inhibitor for the Treatment of Inflammatory Diseases” (ACS Med Chem Lett, 2017).

What was measured:
[1] = Oral bioavailability in Wistar rat at 1 mg/kg administered via gavage; type: ADME, organism-based; settings: in vivo
[2] = system: Rattus norvegicus; experiment: In vivo inhibition of PI3Kdelta in Wistar rat assessed as reduction in ConA-induced increase in plasma IL2 production administered through oral gavage 1 hr prior to ConA measured 90 mins post ConA challenge by ELISA; type: functional; settings: read-out: ID50 (the source's name)
[3] = Half life in Beagle dog at 1 mg/kg, iv through bolus administration; type: ADME, organism-based, Canis lupus familiaris; settings: in vivo
[4] = system: Rattus norvegicus; experiment: Anti-inflammatory activity in Brown Norway rat assessed as reduction in OVA-induced eosinophil infilteration to bronchoalveolar lavage administered orally bid 1 hr prior to OVA challenge on day 14 and 6 hrs post OVA challenge on day 21 measured 24 hrs post last OVA challenge by microscopic method; type: functional; settings: for ED50: po, read-out: ID50 (the source's name)
[5] = Half life in Wistar rat at 1 mg/kg, iv; type: ADME, organism-based; settings: in vivo
[6] = AUC in Wistar rat at 1 mg/kg, iv; type: ADME, organism-based; settings: in vivo
How it was run: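 Wistar rats received a single 1 mg/kg intravenous dose. Plasma samples were collected and AUC was calculated from them, along with half-life, clearance and steady-state volume of distribution. Values are means of two animals (n=2).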

[7] = AUC in Beagle dog at 1 mg/kg, iv through bolus administration; type: ADME, organism-based, Canis lupus familiaris; settings: in vivo
[8] = Apparent volume of distribution in Beagle dog at 1 mg/kg, iv through bolus administration; type: ADME, organism-based, Canis lupus familiaris; settings: in vivo, read-out: Vz
[9] = Apparent volume of distribution in Wistar rat at 1 mg/kg, iv; type: ADME, organism-based; settings: in vivo, read-out: Vz
[10] = Volume of distribution at steady state in Wistar rat at 1 mg/kg, iv; type: ADME, organism-based; settings: in vivo, read-out: Vdss
[11] = Clearance in Wistar rat at 1 mg/kg, iv; settings: in vivo
[12] = target: PI3-kinase p110-delta/p85-alpha (Homo sapiens, UniProt O00329); experiment: Inhibition of full length recombinant human N-terminal His6-tagged PI3K p110delta/human p85alpha expressed in baculovirus infected sf21 cells using PIP2 as substrate preincubated for 30 mins followed by substrate addition by HTRF assay
PI3-kinase p110-delta/p85-alpha, sequence (P27986 whole entry, one chain of several, canonical isoform): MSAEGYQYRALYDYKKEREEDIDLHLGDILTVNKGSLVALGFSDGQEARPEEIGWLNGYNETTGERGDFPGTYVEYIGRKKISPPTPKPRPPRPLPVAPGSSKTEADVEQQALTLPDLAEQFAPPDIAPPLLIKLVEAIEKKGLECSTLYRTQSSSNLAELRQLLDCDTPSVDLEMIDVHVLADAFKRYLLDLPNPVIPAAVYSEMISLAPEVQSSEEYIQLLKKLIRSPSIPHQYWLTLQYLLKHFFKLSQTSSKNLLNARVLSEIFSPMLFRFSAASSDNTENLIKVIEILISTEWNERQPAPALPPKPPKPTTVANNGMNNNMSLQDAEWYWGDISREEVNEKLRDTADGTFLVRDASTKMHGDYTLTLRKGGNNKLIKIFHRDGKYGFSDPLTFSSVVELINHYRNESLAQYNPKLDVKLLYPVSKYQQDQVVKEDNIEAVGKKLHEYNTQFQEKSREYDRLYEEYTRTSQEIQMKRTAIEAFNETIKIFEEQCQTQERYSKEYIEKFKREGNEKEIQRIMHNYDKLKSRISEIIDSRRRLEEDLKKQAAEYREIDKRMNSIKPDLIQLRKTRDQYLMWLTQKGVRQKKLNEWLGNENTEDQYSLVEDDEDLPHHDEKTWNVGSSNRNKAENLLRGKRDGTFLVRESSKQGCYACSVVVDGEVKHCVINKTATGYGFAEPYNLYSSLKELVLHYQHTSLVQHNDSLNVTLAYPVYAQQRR

[13] = target: T1, Phosphatidylinositol 4,5-bisphosphate 3-kinase catalytic subunit delta isoform (Homo sapiens, UniProt O00329); experiment: Inhibition of PI3Kdelta in human THP1 cells assessed as reduction in MCSF-stimulated akt phosphorylation at Thr308 preincubated for 30 mins followed by MCSF stimulation for 3 mins by ELISA; type: cell-based, THP-1
T1 sequence (O00329 whole entry): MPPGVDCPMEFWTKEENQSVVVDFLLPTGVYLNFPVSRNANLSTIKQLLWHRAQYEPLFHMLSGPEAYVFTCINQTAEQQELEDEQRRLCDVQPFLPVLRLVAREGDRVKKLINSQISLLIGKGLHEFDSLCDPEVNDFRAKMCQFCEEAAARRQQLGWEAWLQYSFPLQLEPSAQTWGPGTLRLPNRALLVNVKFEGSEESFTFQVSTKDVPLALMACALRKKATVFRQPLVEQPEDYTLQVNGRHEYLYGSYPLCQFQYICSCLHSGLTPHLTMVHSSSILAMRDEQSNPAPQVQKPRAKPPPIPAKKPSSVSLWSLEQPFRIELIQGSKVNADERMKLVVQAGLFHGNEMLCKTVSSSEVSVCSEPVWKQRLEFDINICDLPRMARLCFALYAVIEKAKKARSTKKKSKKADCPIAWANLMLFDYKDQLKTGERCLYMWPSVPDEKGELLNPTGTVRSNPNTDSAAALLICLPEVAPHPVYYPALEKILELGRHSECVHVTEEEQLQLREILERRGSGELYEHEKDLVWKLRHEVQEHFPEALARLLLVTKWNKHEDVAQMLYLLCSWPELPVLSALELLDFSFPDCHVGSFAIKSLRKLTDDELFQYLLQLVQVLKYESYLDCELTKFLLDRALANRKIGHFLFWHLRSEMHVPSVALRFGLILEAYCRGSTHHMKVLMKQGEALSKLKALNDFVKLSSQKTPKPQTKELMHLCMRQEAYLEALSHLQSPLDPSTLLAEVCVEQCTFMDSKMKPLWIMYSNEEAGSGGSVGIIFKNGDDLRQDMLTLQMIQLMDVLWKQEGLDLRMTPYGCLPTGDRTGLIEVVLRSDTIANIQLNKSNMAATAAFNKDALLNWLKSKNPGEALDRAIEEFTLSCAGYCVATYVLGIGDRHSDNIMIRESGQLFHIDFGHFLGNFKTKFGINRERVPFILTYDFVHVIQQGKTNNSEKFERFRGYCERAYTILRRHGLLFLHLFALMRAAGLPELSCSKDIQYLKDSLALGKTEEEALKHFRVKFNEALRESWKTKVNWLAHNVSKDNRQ
How it was run: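 THP-1 cells exposed to compound for 30 min, then stimulated with MCSF at EC80 for 3 min; lysates assayed by ELISA for pAkt (Thr308).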

[14] = Drug metabolism in human liver microsomes assessed as disappearance of parent compound at 5 uM after 30 mins in presence of NADPH by UPLC-MS/MS analysis
[15] = Drug metabolism in rat liver microsomes assessed as disappearance of parent compound at 5 uM after 30 mins in presence of NADPH by UPLC-MS/MS analysis
[16] = target: Cytochrome P450 2C19 (Homo sapiens, UniProt P33261); experiment: Inhibition of CYP2C19 in human liver microsomes assessed as reduction in S-mephenytoin-4-hydroxylation at 1 to 25 uM by UPLC-MS/MS analysis; type: ADME
Cytochrome P450 2C19, sequence (P33261 whole entry): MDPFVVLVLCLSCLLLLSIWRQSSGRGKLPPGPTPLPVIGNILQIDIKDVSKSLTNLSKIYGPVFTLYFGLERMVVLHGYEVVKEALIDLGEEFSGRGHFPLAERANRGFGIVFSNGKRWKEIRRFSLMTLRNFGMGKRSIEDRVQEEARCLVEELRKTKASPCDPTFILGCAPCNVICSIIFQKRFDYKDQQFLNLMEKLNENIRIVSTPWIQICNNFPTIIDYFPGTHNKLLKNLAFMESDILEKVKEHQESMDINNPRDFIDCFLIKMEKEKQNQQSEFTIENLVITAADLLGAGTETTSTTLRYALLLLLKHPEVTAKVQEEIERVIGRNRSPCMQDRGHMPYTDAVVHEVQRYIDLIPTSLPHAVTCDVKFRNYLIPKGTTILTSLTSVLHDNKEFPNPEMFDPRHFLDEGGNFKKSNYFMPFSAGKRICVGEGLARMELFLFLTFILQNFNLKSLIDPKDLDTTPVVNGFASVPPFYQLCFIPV

[17] = target: Cytochrome P450 2D6 (Homo sapiens, UniProt P10635); experiment: Inhibition of CYP2D6 in human liver microsomes assessed as reduction in dextromethorphan O-demethylation at 1 to 25 uM by UPLC-MS/MS analysis; type: ADME
Cytochrome P450 2D6, sequence (P10635 whole entry): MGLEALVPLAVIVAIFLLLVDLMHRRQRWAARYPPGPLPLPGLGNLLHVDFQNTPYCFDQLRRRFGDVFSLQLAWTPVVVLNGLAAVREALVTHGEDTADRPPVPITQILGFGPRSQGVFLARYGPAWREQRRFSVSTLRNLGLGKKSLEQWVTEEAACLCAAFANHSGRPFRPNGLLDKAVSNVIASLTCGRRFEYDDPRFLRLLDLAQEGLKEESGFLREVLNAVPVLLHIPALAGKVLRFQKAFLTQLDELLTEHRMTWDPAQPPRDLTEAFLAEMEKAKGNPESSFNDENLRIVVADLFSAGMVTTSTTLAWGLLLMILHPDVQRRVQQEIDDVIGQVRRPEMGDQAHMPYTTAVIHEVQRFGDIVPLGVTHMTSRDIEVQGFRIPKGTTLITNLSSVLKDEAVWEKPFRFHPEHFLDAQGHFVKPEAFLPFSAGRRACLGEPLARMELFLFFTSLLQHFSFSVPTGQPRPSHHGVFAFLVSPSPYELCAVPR

[18] = Protein binding in mouse plasma at 1uM by LC-MS/MS analysis; type: ADME, cell-free; settings: read-out: PPB
[19] = Protein binding in rat plasma at 1 uM by LC-MS/MS analysis; type: ADME, cell-free; settings: read-out: PPB
[20] = target: T2, Cytochrome P450 1A2 (Homo sapiens, UniProt P05177); experiment: Inhibition of CYP1A2 in human liver microsomes assessed as reduction in Ethoxyresorufin O-deethylation at 1 to 25 uM by UPLC-MS/MS analysis; type: ADME
T2 sequence (P05177 whole entry): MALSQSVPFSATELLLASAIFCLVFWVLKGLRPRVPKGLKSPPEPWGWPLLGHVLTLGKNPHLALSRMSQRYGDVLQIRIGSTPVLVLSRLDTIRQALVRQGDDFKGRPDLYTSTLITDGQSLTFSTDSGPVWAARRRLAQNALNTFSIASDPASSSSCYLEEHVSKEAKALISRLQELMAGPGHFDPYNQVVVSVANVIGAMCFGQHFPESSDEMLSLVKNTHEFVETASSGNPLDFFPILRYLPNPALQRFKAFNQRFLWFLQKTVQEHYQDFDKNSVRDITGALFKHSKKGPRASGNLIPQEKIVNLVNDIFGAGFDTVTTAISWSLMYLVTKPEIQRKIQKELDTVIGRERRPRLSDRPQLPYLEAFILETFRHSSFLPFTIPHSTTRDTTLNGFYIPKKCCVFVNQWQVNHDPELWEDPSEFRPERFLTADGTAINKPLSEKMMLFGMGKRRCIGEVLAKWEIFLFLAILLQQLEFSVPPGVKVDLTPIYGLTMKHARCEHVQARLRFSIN

[21] = Protein binding in human plasma at 1 uM by LC-MS/MS analysis; type: ADME, cell-free; settings: read-out: PPB
How it was run: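 Binding measured by equilibrium dialysis at 37 °C, compound at 1 µM in human plasma; percent bound reported as mean.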

[22] = Apparent permeability of compound at 20 uM after 5 hrs by PAMPA; type: ADME
[23] = Oral bioavailability in Beagle dog at 1 mg/kg administered via gavage; type: ADME, organism-based, Canis lupus familiaris; settings: in vivo
[24] = Clearance in Beagle dog at 1 mg/kg, iv through bolus administration; settings: in vivo
[25] = Stability in human plasma at 5 uM up to 24 hrs by UPLC-MS/MS analysis; type: ADME, cell-free; settings: read-out: Stability
How it was run: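 Compound incubated at 2 µg/ml in plasma (sodium heparin anticoagulant) at 37 °C for 24 h; percent remaining reported.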

[26] = target: Cytochrome P450 3A4 (Homo sapiens, UniProt P08684); experiment: Inhibition of CYP3A4 in human liver microsomes assessed as reduction in testosterone 6beta-hydroxylation at 1 to 25 uM by UPLC-MS/MS analysis; type: ADME
Cytochrome P450 3A4, sequence (P08684 whole entry): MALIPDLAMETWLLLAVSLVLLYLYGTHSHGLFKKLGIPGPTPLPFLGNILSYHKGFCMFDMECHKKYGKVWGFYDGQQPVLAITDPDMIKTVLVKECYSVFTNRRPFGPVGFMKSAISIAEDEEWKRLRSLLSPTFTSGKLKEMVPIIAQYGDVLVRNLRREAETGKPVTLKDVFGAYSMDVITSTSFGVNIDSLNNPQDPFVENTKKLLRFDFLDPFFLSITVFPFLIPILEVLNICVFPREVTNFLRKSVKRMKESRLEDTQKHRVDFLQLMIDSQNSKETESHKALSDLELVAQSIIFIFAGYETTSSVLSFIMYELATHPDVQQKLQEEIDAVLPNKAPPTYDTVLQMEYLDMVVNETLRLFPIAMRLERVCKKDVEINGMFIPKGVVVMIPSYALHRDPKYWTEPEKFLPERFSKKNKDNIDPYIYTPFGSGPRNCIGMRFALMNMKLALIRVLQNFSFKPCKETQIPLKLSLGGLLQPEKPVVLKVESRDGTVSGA

[27] = Protein binding in dog plasma at 1 uM by LC-MS/MS analysis; type: ADME, cell-free, Canis lupus familiaris; settings: read-out: PPB
[28] = target: Cytochrome P450 2C9 (Homo sapiens, UniProt P11712); experiment: Inhibition of CYP2C9 in human liver microsomes assessed as reduction in diclofenac 4-hydroxylation at 1 to 25 uM by UPLC-MS/MS analysis; type: ADME
Cytochrome P450 2C9, sequence (P11712 whole entry): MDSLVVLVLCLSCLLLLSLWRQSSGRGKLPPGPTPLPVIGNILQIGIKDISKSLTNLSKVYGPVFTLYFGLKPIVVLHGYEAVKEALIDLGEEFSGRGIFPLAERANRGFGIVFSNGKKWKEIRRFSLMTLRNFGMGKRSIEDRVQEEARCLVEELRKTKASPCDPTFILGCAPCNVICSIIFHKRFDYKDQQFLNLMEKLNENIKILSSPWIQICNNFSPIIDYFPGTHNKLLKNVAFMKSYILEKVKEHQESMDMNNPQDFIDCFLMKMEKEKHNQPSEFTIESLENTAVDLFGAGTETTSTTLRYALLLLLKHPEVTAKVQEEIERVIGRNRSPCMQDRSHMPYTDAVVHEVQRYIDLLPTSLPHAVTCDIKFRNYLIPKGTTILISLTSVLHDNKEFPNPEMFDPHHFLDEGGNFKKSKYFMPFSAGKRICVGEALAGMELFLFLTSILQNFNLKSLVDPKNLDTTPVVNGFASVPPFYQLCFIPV

[29] = target: PI3K p110 beta/p85 alpha (Homo sapiens, UniProt P42338); experiment: Inhibition of full length recombinant human N-terminal […]-tagged PI3K p110beta/full length human p85alpha expressed in baculovirus infected Sf21 insect cells using PIP2 as substrate preincubated for 30 mins followed by substrate addition by HTRF assay
PI3K p110 beta/p85 alpha, sequence (P27986 whole entry, canonical isoform): as the sequence (P27986 whole entry, one chain of several, canonical isoform) above
PI3K p110 beta/p85 alpha, sequence (P42338 whole entry, canonical isoform): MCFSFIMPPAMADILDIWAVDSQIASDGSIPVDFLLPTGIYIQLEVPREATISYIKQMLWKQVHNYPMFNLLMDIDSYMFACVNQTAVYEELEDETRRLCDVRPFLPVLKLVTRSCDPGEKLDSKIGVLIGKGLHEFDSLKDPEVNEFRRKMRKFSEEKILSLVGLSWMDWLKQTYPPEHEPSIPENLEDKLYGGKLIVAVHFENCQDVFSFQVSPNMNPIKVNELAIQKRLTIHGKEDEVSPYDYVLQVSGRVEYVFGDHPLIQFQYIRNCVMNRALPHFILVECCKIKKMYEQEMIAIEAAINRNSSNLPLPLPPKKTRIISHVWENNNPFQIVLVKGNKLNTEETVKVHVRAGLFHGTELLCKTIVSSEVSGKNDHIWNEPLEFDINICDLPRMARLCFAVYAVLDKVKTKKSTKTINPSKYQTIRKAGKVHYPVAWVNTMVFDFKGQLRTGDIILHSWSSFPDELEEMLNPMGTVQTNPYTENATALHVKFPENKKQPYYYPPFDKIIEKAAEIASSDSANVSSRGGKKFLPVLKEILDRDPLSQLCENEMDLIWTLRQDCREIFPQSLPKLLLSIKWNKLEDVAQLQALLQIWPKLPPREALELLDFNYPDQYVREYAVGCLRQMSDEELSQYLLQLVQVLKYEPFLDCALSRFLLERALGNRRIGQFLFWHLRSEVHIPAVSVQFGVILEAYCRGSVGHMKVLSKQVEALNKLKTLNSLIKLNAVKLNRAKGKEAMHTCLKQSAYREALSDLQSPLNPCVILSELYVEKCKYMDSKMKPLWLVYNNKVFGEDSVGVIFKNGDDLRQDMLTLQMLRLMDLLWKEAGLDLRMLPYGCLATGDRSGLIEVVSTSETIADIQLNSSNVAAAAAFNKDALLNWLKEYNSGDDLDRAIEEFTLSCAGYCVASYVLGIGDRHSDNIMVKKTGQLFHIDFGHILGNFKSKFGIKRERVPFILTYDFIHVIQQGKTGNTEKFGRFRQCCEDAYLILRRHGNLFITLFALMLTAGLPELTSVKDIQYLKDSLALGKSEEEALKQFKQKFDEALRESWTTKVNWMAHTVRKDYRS
How it was run: (§1)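 Recombinant human class I PI3K isoform, HTRF readout. ATP held at the Km of the enzyme. Compound preincubated with enzyme for 30 min. PIP3 product detected by its displacement of biotin-PIP3 from an energy-transfer complex.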

[30] = target: PI3-kinase p110-alpha/p85-alpha (Homo sapiens, UniProt P42336); experiment: Inhibition of full length recombinant human N-terminal His6-tagged PI3K p110alpha/human p85alpha expressed in baculovirus infected Sf21 insect cells using PIP2 as substrate preincubated for 30 mins followed by substrate addition by HTRF assay; how it was run: as §1
PI3-kinase p110-alpha/p85-alpha, sequence (P27986 whole entry): as the sequence (P27986 whole entry, one chain of several, canonical isoform) above
PI3-kinase p110-alpha/p85-alpha, sequence (P42336 whole entry): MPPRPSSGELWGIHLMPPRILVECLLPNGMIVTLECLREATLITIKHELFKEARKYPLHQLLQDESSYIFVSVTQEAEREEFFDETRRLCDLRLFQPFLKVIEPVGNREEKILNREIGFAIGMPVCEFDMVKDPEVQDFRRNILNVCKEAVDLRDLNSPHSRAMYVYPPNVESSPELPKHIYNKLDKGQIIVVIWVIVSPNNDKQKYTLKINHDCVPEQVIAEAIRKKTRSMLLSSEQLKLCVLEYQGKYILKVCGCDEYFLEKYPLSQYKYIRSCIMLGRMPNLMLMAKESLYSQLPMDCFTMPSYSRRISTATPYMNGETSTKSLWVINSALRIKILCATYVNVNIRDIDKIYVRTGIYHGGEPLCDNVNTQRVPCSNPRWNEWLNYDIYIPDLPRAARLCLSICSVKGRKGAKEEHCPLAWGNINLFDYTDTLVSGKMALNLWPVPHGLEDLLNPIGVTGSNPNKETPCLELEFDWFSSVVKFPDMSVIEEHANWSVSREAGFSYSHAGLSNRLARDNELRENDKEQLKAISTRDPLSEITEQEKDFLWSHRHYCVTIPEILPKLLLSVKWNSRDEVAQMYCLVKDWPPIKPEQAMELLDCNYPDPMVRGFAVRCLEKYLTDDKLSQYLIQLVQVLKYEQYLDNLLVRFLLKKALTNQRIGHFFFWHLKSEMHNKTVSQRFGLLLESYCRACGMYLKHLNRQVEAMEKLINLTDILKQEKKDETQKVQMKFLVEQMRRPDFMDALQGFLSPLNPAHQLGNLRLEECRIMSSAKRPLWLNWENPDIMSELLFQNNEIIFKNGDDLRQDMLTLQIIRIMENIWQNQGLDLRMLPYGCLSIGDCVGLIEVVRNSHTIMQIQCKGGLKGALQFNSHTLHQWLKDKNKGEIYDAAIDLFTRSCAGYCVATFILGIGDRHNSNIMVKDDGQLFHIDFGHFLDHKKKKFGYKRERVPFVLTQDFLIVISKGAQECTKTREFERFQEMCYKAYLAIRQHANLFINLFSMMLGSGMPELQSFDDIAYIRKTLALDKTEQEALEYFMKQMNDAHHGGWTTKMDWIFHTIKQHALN

| SMILES | bioavailability [1] [%] | half-life [3] [h] | half-life [5] [h] | AUC [6] [ng·h/mL] | AUC [7] [ng·h/mL] | Vd [8] [L/kg] | Vd [9] [L/kg] | clearance [11] [mL/min/kg] | IC50 [12] [nM] | IC50 [13] [nM] | metabolised at 0.5 h, 5 µM [14] [%] | metabolised at 0.5 h, 5 µM [15] [%] | other results |
| --- | --- | --- | --- | --- | --- | --- | --- | --- | --- | --- | --- | --- | --- |
| CC[C@H](Nc1ncnc2[nH]cnc12)c1nc2cccc(F)c2c(=O)n1-c1ccccc1 [IDELALISIB] | 68 | 1.6 | 0.8 | 512 | 924 | 2.5 | 2.2 |  |  |  |  |  | ED50 [2]: 1.6 mg/kg; ED50 [4]: 15 mg/kg |
| N#Cc1c(N)ncnc1N[C@@H](CCO)c1nn2cccc2c(=O)n1-c1ccccc1 |  |  | 1.1 | 450 |  |  |  | 36.8 | 4.8 | 16 | 7 |  | Vd [10]: 1.6 L/kg |
| C[C@H](Nc1ncnc(N)c1C#N)c1nn2cccc2c(=O)n1-c1ccccc1 |  |  | 0.9 | 386 |  |  |  | 43.5 |  |  | 24 | 15 | Vd [10]: 1.9 L/kg |
| C[C@H](Nc1ncnc(N)c1C#N)c1nn2ccc(C#N)c2c(=O)n1-c1ccccc1 | 101 | 10.2 | 3.1 | 1730 | 9440 | 1.2 | 2.6 | 9.6 | 2.6 |  | 16 | 20 | IC50 [16]: > 25000 nM; ED50 [2]: 0.13 mg/kg; IC50 [17]: > 25000 nM; Activity [4]: Dose-dependent effect; ED50 [4]: 0.16 mg/kg; fraction unbound at 1 µM [18]: 0.35 to 0.4; fraction unbound at 1 µM [19]: 0.35 to 0.4; IC50 [20]: > 25000 nM; fraction unbound at 1 µM [21]: 0.046 to 0.05; Papp at 5 h, 20 µM [22]: 2.8 ×10⁻⁶ cm/s; bioavailability [23]: 98%; clearance [24]: 1.4 mL/min/kg; remaining at 24 h, 5 µM [25]: 100%; IC50 [26]: > 25000 nM; fraction unbound at 1 µM [27]: 0.35 to 0.4; IC50 [28]: > 25000 nM; IC50 [29]: 94 nM; IC50 [30]: 8200 nM |
| C[C@H](Nc1ncnc(N)c1C#N)c1nn2c(C#N)ccc2c(=O)n1-c1ccccc1 |  |  |  |  |  |  |  |  | 4 | 11 | 22 | 24 |  |
| C[C@H](Nc1ncnc2[nH]cnc12)c1nn2cccc2c(=O)n1-c1ccccc1 |  |  |  |  |  |  |  |  | 10 | 7 | 30 | 18 |  |
| Cc1ccc2c(=O)n(-c3ccccc3)c([C@H](C)Nc3ncnc(N)c3C#N)nn12 |  |  |  |  |  |  |  |  | 8.8 | 11 | 82 | 54 |  |
| C[C@H](Nc1ncnc(N)c1C#N)c1nn2ccc(C(F)(F)F)c2c(=O)n1-c1ccccc1 | 113 | 4.2 | 3.3 | 2040 | 3940 | 1.5 | 2.4 | 8.6 | 3 |  | 37 | 16 | clearance [24]: 4.2 mL/min/kg |
